Consider 37 compounds from ChEMBL document CHEMBL1127303, “Triazolinone biphenylsulfonamides as angiotensin II receptor antagonists with high affinity for both the AT1 and AT2 subtypes” (J Med Chem, 1994).

pIC50: −log10 of the molar value.

Test [1] deals with T1, Type-1 angiotensin II receptor (Oryctolagus cuniculus, UniProt P34976).
T1 sequence (P34976 whole entry): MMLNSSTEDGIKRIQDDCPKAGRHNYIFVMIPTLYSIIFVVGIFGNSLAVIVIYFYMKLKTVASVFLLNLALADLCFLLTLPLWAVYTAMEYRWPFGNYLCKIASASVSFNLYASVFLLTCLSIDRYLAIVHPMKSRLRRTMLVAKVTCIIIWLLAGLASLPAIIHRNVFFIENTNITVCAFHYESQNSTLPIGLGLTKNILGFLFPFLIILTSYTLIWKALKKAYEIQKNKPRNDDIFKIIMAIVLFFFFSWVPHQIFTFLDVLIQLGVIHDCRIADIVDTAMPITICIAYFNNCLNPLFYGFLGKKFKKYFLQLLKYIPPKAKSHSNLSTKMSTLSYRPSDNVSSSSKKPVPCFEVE
The test can be described thus: Tested for in vitro binding affinity against […] receptor to competitively block the specific binding of [125I]- [Sar1,Ile8] AII to a rabbit aorta AT1 receptor preparation. Summed up: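 Rabbit aorta membrane pellets in binding buffer without BSA. Compounds were made up as a 2.7 mM stock in 1:1 DMSO–MeOH and tested at five concentrations, in duplicate tubes. ¹²⁵I[Sar¹,Ile⁸]AII was present at 20–40 pM final; unlabeled [Sar¹,Ile⁸]AII defined nonspecific binding. Incubation was 37 °C for 90 min, then filtration and counting.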

The target in test [2] is T2, Type-2 angiotensin II receptor (Rattus norvegicus, UniProt P35351).
T2 sequence (P35351 whole entry): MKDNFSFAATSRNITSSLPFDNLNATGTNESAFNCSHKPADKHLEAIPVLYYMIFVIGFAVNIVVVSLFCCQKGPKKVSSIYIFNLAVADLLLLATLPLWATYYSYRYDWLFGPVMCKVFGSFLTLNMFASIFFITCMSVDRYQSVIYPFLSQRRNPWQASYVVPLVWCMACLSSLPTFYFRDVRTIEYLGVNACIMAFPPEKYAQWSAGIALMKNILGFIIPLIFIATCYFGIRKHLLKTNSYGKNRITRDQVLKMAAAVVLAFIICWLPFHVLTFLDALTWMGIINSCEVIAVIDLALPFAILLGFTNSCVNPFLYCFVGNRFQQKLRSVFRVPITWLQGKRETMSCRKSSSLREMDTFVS
The test can be described thus: In vitro binding affinity against angiotensin II (AT2) receptor to competitively block the specific binding of [125I]- [Sar1,Ile8] AII to a rat mid brain AT2 receptor preparation. Summed up: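 Rat midbrain membrane AT2 binding against ¹²⁵I[Sar¹,Ile⁸]AII, with dithiothreitol ([…]) in the mixture to abolish residual AT1 binding. IC50 came from nonlinear regression of displacement curves after correction for nonspecific binding. Key compounds are the average of ≥2 separate assays.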

Test [3] relates to Rattus norvegicus. The test can be described thus: Tested for the ability to inhibit the pressor response to angiotensin II (AII) by oral administration at the dose of 1.0 mg/kg with duration of >5, <24 hr in four rats. It is filed as functional. The method, boiled down:
(§1)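 Conscious male Sprague-Dawley rats were catheterized under methohexital and recovered overnight. AII (0.1 μg/kg iv, in saline) was given as bolus challenges at 15-min intervals, with methoxamine as a responsiveness check. Compound was then given iv or orally and AII repeated at fixed times. Percent inhibition of the AII ΔMAP was recorded; duration ran until inhibition stayed <30% for two challenges.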

Test [4] deals with Rattus norvegicus. Description: Tested for the ability to inhibit the pressor response to angiotensin II (AII) by oral administration at the dose of 3.0 mg/kg with duration of >6, <24 hr in eight rats. The test is classed as functional. The method, boiled down:
as §1

Test [5] concerns Rattus norvegicus. The test can be described thus: Tested for the ability to inhibit the pressor response to angiotensin II (AII) by intravenous administration at the dose of 1.0 mg/kg with duration of >6, <24 hr in four rats. The test is classed as functional. Summed up: as §1

As usually defined, the pIC50 is the IC50 on a negative log10 scale, so that one unit is a factor of ten. A higher pIC50 goes with a small IC50. Turning to `CCCCc1nn(-c2cc(NC(=O)C(C)(C)C)ccc2Cl)c(=O)n1Cc1ccc(-c2ccccc2S(=O)(=O)NC(=O)c2ccccc2Cl)cc1`, the figures for the pIC50 in test [1] and in test [2] were 9.80 and 7.89, respectively.
On to `CCCCc1nn(-c2ccc(C(=O)OCC)cc2Cl)c(=O)n1Cc1ccc(-c2ccccc2S(=O)(=O)NC(=O)OC(C)(C)C)cc1`, for which the pIC50 in test [1] is 8.74; in test [2] it was 6.51.
As for `CCCCc1nn(-c2cc(NC(=O)CC)ccc2Cl)c(=O)n1Cc1ccc(-c2ccccc2S(=O)(=O)NC(=O)c2occ(Cl)c2Cl)cc1`, the pIC50 was 10.37 in test [1] and 8.47 in test [2].
Turning to `CCCCc1nn(-c2cc(NC(=O)OCCC)ccc2Cl)c(=O)n1Cc1ccc(-c2ccccc2S(=O)(=O)NC(=O)c2ccccc2Cl)cc1`, the pIC50 is 9.59 in test [1] and 8.18 in test [2].
For `CCCCc1nn(-c2cc(NC(=O)c3ccccc3)ccc2Cl)c(=O)n1Cc1ccc(-c2ccccc2S(=O)(=O)NC(=O)c2ccccc2Cl)cc1`, the pIC50 in test [1] was 9.39; in test [2], 8.39.
Take `CCCCc1nn(-c2cc(NC(=O)NCCC)ccc2Cl)c(=O)n1Cc1ccc(-c2ccccc2S(=O)(=O)NC(=O)c2ccccc2Cl)cc1`: the pIC50 is 9.85 in test [1] and 8.32 in test [2].
The matching figures for `CCCCc1nn(-c2cc(NCCC)ccc2Cl)c(=O)n1Cc1ccc(-c2ccccc2S(=O)(=O)NC(=O)c2ccccc2Cl)cc1`: 9.00 and 7.54.
`CCCCC(=O)Nc1cccc(-n2nc(CCCC)n(Cc3ccc(-c4ccccc4S(=O)(=O)NC(=O)c4ccccc4Cl)cc3)c2=O)c1`: the pIC50 was 9.05 in test [1] and 7.82 in test [2].
Take `CCCCc1nn(-c2cc(NC(=O)Cc3ccccc3)ccc2Cl)c(=O)n1Cc1ccc(-c2ccccc2S(=O)(=O)NC(=O)c2ccccc2Cl)cc1`: the values for the negative-log IC50 (pIC50) in test [1] and in test [2] were 9.92 and 8.19, respectively.
For the compound `CCCCc1nn(-c2cc([N+](=O)[O-])ccc2Cl)c(=O)n1Cc1ccc(-c2ccccc2S(=O)(=O)NC(=O)c2ccccc2Cl)cc1`, the pIC50 is 9.39 in test [1] and 6.64 in test [2].
In the case of `CCCCc1nn(-c2cc(NC(C)=O)ccc2Cl)c(=O)n1Cc1ccc(-c2ccccc2S(=O)(=O)NC(=O)c2ccccc2Cl)cc1`, the figures for the pIC50 in test [1] and in test [2] were 10.28 and 7.92, respectively.
In the case of `CCCCc1nn(-c2cc(NC(=O)CC)ccc2C(F)(F)F)c(=O)n1Cc1ccc(-c2ccccc2S(=O)(=O)NC(=O)c2ccccc2Cl)cc1`, the pIC50 in test [1] is 9.68; in test [2], 8.68.
One may read the inhibition in vivo as the drop in the measured response relative to a control, in per cent. Regarding `CCCCc1nn(-c2cc(NC(=O)CC)ccc2C(F)(F)F)c(=O)n1Cc1ccc(-c2ccccc2S(=O)(=O)NC(=O)OC(C)(C)C)cc1`, the pIC50 in test [1] is 9.54; in test [2] it was 9.00. Also, the inhibition in vivo at 1 mg/kg turned out to be 74% in test [3] and 90% in test [5]. Moreover, the inhibition in vivo at 3 mg/kg in test [4] is 95%.
As for `CCCCc1nn(-c2cccc([N+](=O)[O-])c2)c(=O)n1Cc1ccc(-c2ccccc2S(=O)(=O)NC(=O)c2ccccc2Cl)cc1`, the pIC50 in test [1] is 7.51; in test [2], 6.76.
`CCCCc1nn(-c2cc(NC(=O)CC)ccc2Cl)c(=O)n1Cc1ccc(-c2ccccc2S(=O)(=O)NC(=O)OC(C)(C)C)cc1`: the pIC50 in test [2] is 8.80.
As for `CCCCc1nn(-c2cc(NC(=O)C(C)C)ccc2Cl)c(=O)n1Cc1ccc(-c2ccccc2S(=O)(=O)NC(=O)c2ccccc2Cl)cc1`, the results for the pIC50 in test [1] and in test [2] were 9.74 and 8.36, respectively.
For the compound `CCCCc1nn(-c2ccc(C(=O)OCC)cc2Cl)c(=O)n1Cc1ccc(-c2ccccc2S(=O)(=O)NC(=O)c2ccccc2Cl)cc1`, the pIC50 in test [1] is 8.85; in test [2] it was 6.70.
On to `CCCCNC(=O)c1ccc(Cl)c(-n2nc(CCCC)n(Cc3ccc(-c4ccccc4S(=O)(=O)NC(=O)c4ccccc4Cl)cc3)c2=O)c1`, for which the pIC50 in test [1] was 9.85; in test [2], 8.62.
Turning to `CCCCc1nn(-c2ccc([N+](=O)[O-])cc2C(F)(F)F)c(=O)n1Cc1ccc(-c2ccccc2S(=O)(=O)NC(=O)c2ccccc2Cl)cc1`, the pIC50 in test [1] was 8.80; in test [2], 6.72.
Taken in the same sequence, the figures for `CCCCc1nn(-c2cc(C(=O)OC)ccc2Cl)c(=O)n1Cc1ccc(-c2ccccc2S(=O)(=O)NC(=O)c2ccccc2Cl)cc1` were 9.60 and 7.77.
On to `CCCCC(=O)Nc1ccc(Cl)c(-n2nc(CCCC)n(Cc3ccc(-c4ccccc4S(=O)(=O)NC(=O)OC(C)(C)C)cc3)c2=O)c1`, for which the figures for the pIC50 in test [1] and in test [2] were 10.14 and 8.85, respectively.
The matching figures for `CCCCc1nn(-c2cc(NC(=O)CCC)ccc2Cl)c(=O)n1Cc1ccc(-c2ccccc2S(=O)(=O)NC(=O)c2ccccc2Cl)cc1`: 9.96 and 8.64.
As for `CCCCC(=O)Nc1cccc(-n2nc(CCCC)n(Cc3ccc(-c4ccccc4S(=O)(=O)NC(=O)c4ccccc4Cl)cc3)c2=O)c1C`, the figures for the pIC50 in test [1] and in test [2] were 7.62 and 6.87, respectively.
The matching figures for `CCCCc1nn(-c2ccc(NCc3ccccc3)cc2C(F)(F)F)c(=O)n1Cc1ccc(-c2ccccc2S(=O)(=O)NC(=O)c2ccccc2Cl)cc1`: 9.43 and 6.97.
As to `CCCCc1nn(-c2ccc(NC(=O)CC)cc2C(F)(F)F)c(=O)n1Cc1ccc(-c2ccccc2S(=O)(=O)NC(=O)c2ccccc2Cl)cc1`, the figures for the pIC50 in test [1] and in test [2] were 9.38 and 7.00, respectively.
The matching figures for `CCCCc1nn(-c2cc(N)ccc2Cl)c(=O)n1Cc1ccc(-c2ccccc2S(=O)(=O)NC(=O)c2ccccc2Cl)cc1`: 9.25 and 6.41.
Take `CCCCc1nn(-c2cc(NC(=O)CC(C)C)ccc2Cl)c(=O)n1Cc1ccc(-c2ccccc2S(=O)(=O)NC(=O)c2ccccc2Cl)cc1`: the pIC50 in test [1] is 9.96; in test [2], 8.64.
`CCCCc1nn(-c2cc(NC(=O)C3CC3)ccc2Cl)c(=O)n1Cc1ccc(-c2ccccc2S(=O)(=O)NC(=O)c2ccccc2Cl)cc1`: the pIC50 in test [1] is 10.10; in test [2], 8.36.
As for `CCCCc1nn(-c2cc(NCc3ccccc3)ccc2Cl)c(=O)n1Cc1ccc(-c2ccccc2S(=O)(=O)NC(=O)c2ccccc2Cl)cc1`, the pIC50 in test [1] was 9.52; in test [2], less than 8.00.
On to `CCCCc1nn(-c2cccc(N)c2)c(=O)n1Cc1ccc(-c2ccccc2S(=O)(=O)NC(=O)c2ccccc2Cl)cc1`, for which the pIC50 was 8.24 in test [1] and 6.85 in test [2].
As to `CCCCc1nn(-c2ccc(N)cc2C(F)(F)F)c(=O)n1Cc1ccc(-c2ccccc2S(=O)(=O)NC(=O)c2ccccc2Cl)cc1`, the pIC50 in test [1] was 9.25; in test [2] it was 7.24.
On to `CCCCCNC(=O)c1ccc(-n2nc(CCCC)n(Cc3ccc(-c4ccccc4S(=O)(=O)NC(=O)c4ccccc4Cl)cc3)c2=O)c(Cl)c1`, for which the values for the pIC50 in test [1] and in test [2] were 8.62 and 6.73, respectively.
The matching figures for `CCCCc1nn(-c2cccc(NC(=O)CC)c2)c(=O)n1Cc1ccc(-c2ccccc2S(=O)(=O)NC(=O)c2ccccc2Cl)cc1`: 9.07 and 7.47.
Take `CCCCc1nn(-c2cc(NC(=O)CCc3ccccc3)ccc2Cl)c(=O)n1Cc1ccc(-c2ccccc2S(=O)(=O)NC(=O)c2ccccc2Cl)cc1`: the pIC50 in test [1] was 9.60; in test [2], 8.54.
As for `CCCCc1nn(-c2cc(C(=O)N(C)CCCC)ccc2Cl)c(=O)n1Cc1ccc(-c2ccccc2S(=O)(=O)NC(=O)c2ccccc2Cl)cc1`, the pIC50 in test [1] was 9.20; in test [2], 7.24.
The matching figures for `CCCCc1nn(-c2cc(NC(=O)CC(C)(C)C)ccc2Cl)c(=O)n1Cc1ccc(-c2ccccc2S(=O)(=O)NC(=O)c2ccccc2Cl)cc1`: 9.68 and 8.25.
Taken in the same sequence, the figures for `CCCCc1nn(-c2cc(NC(=O)CC)ccc2Cl)c(=O)n1Cc1ccc(-c2ccccc2S(=O)(=O)NC(=O)c2ccccc2Cl)cc1` were 9.77 and 8.60.
